Laboratory results taken from paper PMC7080202 (Medicinal Chemistry Research, 2013).
Entries after “also recorded” stand apart in the source; their conditions may differ. Where two headings read alike, the source gives them in different places.

Experiments:
Sindbis virus = experiment: microbe, parasite or virus in culture; format: cell-based; conditions: Sindbis virus, Vero, read-out: Antiviral activity EC50 Sindbis virus
Para-influenza-3 virus = experiment: organism not typed; format: cell-based, parainfluenza-3 virus; conditions: Vero, read-out: Antiviral activity EC50 Para-influenza-3 virus
in vitro = conditions: dog
[1] = tested on: Herpes simplex virus-1 (KOS); experiment: microbe, parasite or virus in culture; format: cell-based, herpes simplex virus type 1; conditions: Human alphaherpesvirus 1, HEL, read-out: EC50 Herpes simplex virus-1 (KOS)
Influenza B = experiment: Anti-influenza virus activity, influenza B in MDCK cells; format: cell-based, influenza B virus B/Hong Kong/5/72; conditions: Influenza B virus, MDCK
MDCK cells = conditions: microscopically detectable alteration of normal cell morphology
[2] = tested on: Herpes simplex virus-2 (G); experiment: microbe, parasite or virus in culture; format: cell-based, herpes simplex virus type 2; conditions: Human alphaherpesvirus 2, HEL, read-out: EC50 Herpes simplex virus-2 (G)
[3] = tested on: Human embryonic lung cell cultures; experiment: Cytotoxicity; format: cell-based
Outline: (§1)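 Cell cultures incubated with varying concentrations of test compound, then examined by microscopy. MCC is the lowest concentration that causes a microscopically detectable alteration of normal cell morphology. HEL, Vero and HeLa lines were monitored regularly for mycoplasma and found free of it.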

[4] = tested on: Cytomegalovirus Davis strain; experiment: microbe, parasite or virus in culture; format: cell-based; conditions: Human betaherpesvirus 5, HEL, read-out: EC50 Cytomegalovirus Davis strain
Feline herpes virus = experiment: Antiviral CPE assay, feline herpes virus in CRFK cells; format: cell-based; conditions: CRFK, read-out: EC50 Feline herpes virus
Vero cell cultures = experiment: Cytotoxicity; format: cell-based
Outline: as §1

Coxsackie virus B4 [5] = experiment: microbe, parasite or virus in culture; format: cell-based; conditions: Enterovirus B, B4, Vero, read-out: Antiviral activity EC50 Coxsackie virus B4
[6] = tested on: Vesicular stomatitis virus; experiment: microbe, parasite or virus in culture; format: cell-based; conditions: Vesicular stomatitis virus, HEL, read-out: EC50 Vesicular stomatitis virus
Vaccinia virus = experiment: microbe, parasite or virus in culture; format: cell-based; conditions: Orthopoxvirus vaccinia, HEL, read-out: EC50 Vaccinia virus
Reovirus-1 = experiment: organism not typed; format: cell-based; conditions: Vero, read-out: Antiviral activity EC50 Reovirus-1
[7] = tested on: Herpes simplex virus-1TK-KOS ACV^r; experiment: microbe, parasite or virus in culture; format: cell-based, herpes simplex virus type 1; conditions: Human alphaherpesvirus 1, HEL, read-out: EC50 Herpes simplex virus-1TK-KOS ACV^r
Coxsackie virus B4 [8] = experiment: microbe, parasite or virus in culture; format: cell-based; conditions: Enterovirus B, B4, HeLa, read-out: Antiviral activity EC50 Coxsackie virus B4
HeLa cell cultures = experiment: Cytotoxicity; format: cell-based
Outline: as §1

[9] = tested on: Crandell-Rees feline kidney cells; experiment: Cytotoxicity; format: cell-based
Punta Toro virus = experiment: microbe, parasite or virus in culture; format: cell-based; conditions: Punta Toro virus, Vero, read-out: Antiviral activity EC50 Punta Toro virus
[10] = tested on: mouse-skin papillomas induced by DMBA and TPA; experiment: Two-stage mouse-skin carcinogenesis test; format: in vivo
Outline: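 Specific pathogen-free female ICR mice, 6 weeks old, about 30 g, 15 per group, kept at 24 ± 2 °C. Shaved backs were initiated with DMBA (100 μg, 390 nmol) in 0.1 ml acetone. One week later, TPA (1 μg, 1.7 nmol) in acetone was applied twice weekly. Test compound (85 nmol) in 0.1 ml acetone was applied topically 1 h before each TPA. Papillomas were scored weekly for 20 weeks as % mice bearing papillomas and mean papillomas per mouse.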

Influenza A H1N1 subtype = experiment: Anti-influenza virus activity, influenza A H1N1 in MDCK cells; format: cell-based, influenza A virus A/Puerto Rico/8/34 (H1N1); conditions: H1N1, H3N2 and influenza B; below the non-toxic concentration of 100 µM
[11] = read-out: Antiviral EC50 Influenza B MTS
[12] = read-out: Antiviral EC50 Influenza B Visual CPE score

Structure (SMILES) | EC50 (Sindbis virus) [µM] | CC50 (in vitro) [µM] | EC50 [1] [µM] | EC50 (Influenza B; [11]) [µM] | EC50 (Influenza B; [12]) [µM] | Cytotoxicity Minimum cytotoxic concentration (MDCK cells) | EC50 [2] [µM] | Minimum cytotoxic concentration [3] [µM] | EC50 [4] [µM] | EC50 (Feline herpes virus) [µM] | Minimum cytotoxic concentration (Vero cell cultures) [µM] | EC50 (Coxsackie virus B4 [5]) [µM] | EC50 [6] [µM] | EC50 (Vaccinia virus) [µM] | EC50 [7] [µM] | EC50 (Coxsackie virus B4 [8]) [µM] | Minimum cytotoxic concentration (HeLa cell cultures) [µM] | Minimum cytotoxic concentration [9] [µM] | further results
O=C1/C(=N\NC(=S)NN=Cc2ccccc2)c2ccccc2N1Cc1ccccc1 [4g, 3-{[(3Z)-1-benzyl-2-oxo-2,3-dihydro-1H-indol-3-ylidene]amino}-1-[(phenylmethylidene)amino]thiourea] | > 100 | > 100 | > 100 | > 100 | > 100 | >100 | > 100 | ≥100 | > 100 | > 100 | >100 | > 100 | > 100 | > 100 | > 100 | > 20 | 100 | ≥100 | EC50 (Para-influenza-3 virus): > 100 µM; EC50 (Reovirus-1): > 100 µM; EC50 (Punta Toro virus): > 100 µM
O=C(N/N=C1\C(=O)Nc2ccccc21)N/N=C1\C(=O)Nc2ccccc21 [6a, 1,3-Bis({[(3Z)-2-oxo-2,3-dihydro-1H-indol-3-ylidene]amino})urea] |  | > 100 | > 100 | > 100 | > 100 | >100 | > 100 | ≥100 | > 100 | > 100 | 100 |  | > 100 | > 100 | > 100 | > 100 | >100 | >100 | 
O=C(N/N=C1\C(=O)Nc2ccc(Cl)cc21)N/N=C1\C(=O)Nc2ccc(Cl)cc21 [6b, 1,3-Bis({[(3Z)-5-chloro-2-oxo-2,3-dihydro-1H-indol-3-ylidene]amino})urea] | > 20 | > 100 | > 100 | > 100 | > 100 | >100 | > 100 | 100 | > 20 | 19.7 | 100 | > 20 | > 100 | > 100 | > 100 | > 100 | >100 | >100 | EC50 (Para-influenza-3 virus): > 20 µM; chemoprevention / anti-tumor promoting activity (in words) ([10]; 85 nmol topical): moderate protection; papillomas/mouse ([10]; 85 nmol topical, 10 weeks of promotion): 1.2 papillomas/mouse; papillomas/mouse ([10]; 85 nmol topical, 15 weeks of promotion): 3.9 papillomas/mouse; percentage of papillomas (mice with papillomas) ([10]; 85 nmol topical, after week 17): 100%; papillomas/mouse ([10]; 85 nmol topical, week 20): 6.1 papillomas/mouse; EC50 (Reovirus-1): > 20 µM; EC50 (Punta Toro virus): > 20 µM
Cc1ccc2c(c1)/C(=N/NC(=O)N/N=C1\C(=O)Nc3ccc(C)cc31)C(=O)N2 [6c, 1,3-Bis({[(3Z)-5-methyl-2-oxo-2,3-dihydro-1H-indol-3-ylidene]amino})urea] | > 20 | 46 | > 100 | > 20 | > 20 | ≥20 | > 100 | >100 | > 100 | 55.1 | 100 | > 20 | > 100 | > 100 | > 100 | > 100 | >100 | >100 | EC50 (Para-influenza-3 virus): > 20 µM; chemoprevention / anti-tumor promoting activity (in words) ([10]; 85 nmol topical): highest chemoprevention activity; also recorded: stronger chemoprevention activity; percentage of papilloma-bearing mice ([10]; 85 nmol topical before each TPA, during weeks 10–15): 40–70%; percentage of papilloma-bearing mice ([10]; 85 nmol topical, week 18): 90%; papillomas/mouse ([10]; 85 nmol topical, week 20): 5.1 papillomas/mouse; percentage of papilloma-bearing mice ([10]; 85 nmol topical, week 20): 100%; EC50 (Reovirus-1): > 20 µM; EC50 (Punta Toro virus): > 20 µM
O=C1Nc2ccccc2/C1=N/NC(=S)N/N=C1\C(=O)Nc2ccccc21 [6e, 1,3-Bis({[(3Z)-2-oxo-2,3-dihydro-1H-indol-3-ylidene]amino})thiourea] |  | > 100 | > 100 | 48 ± 31 | 39 ± 5.5 | >100 | > 100 | 100 | > 20 | > 100 | 100 |  | > 100 | > 100 | > 100 | > 100 | >100 | >100 | anti-influenza activity (in words) (Influenza A H1N1 subtype): some activity
Nc1ncnc2c1ncn2C[C@H](O)CO [(S)-DHPA, reference compound] | > 250 |  |  |  |  |  |  |  |  |  | >250 | > 250 |  |  |  | > 250 | >250 |  | EC50 (Para-influenza-3 virus): > 250 µM; EC50 (Reovirus-1): > 250 µM; EC50 (Punta Toro virus): > 250 µM
Nc1nc2c(ncn2COCCO)c(=O)[nH]1 [Acyclovir, reference compound] |  |  | 0.4 |  |  |  | 0.2 |  |  |  |  |  | > 250 | > 250 | 22 |  |  |  | 
NC12CC3CC(CC(C3)C1)C2 [Amantadine, reference compound] |  | > 200 |  | > 200 | > 200 | >200 |  |  |  |  |  |  |  |  |  |  |  |  | 
O=c1[nH]c(=O)n([C@H]2C[C@H](O)[C@@H](CO)O2)cc1/C=C/Br [Brivudin, reference compound] |  |  | 0.04 |  |  |  | 112 | >300 |  |  |  |  | > 250 | 4 | 50 |  |  |  | 
Nc1ccn(C[C@@H](CO)OCP(=O)(O)O)c(=O)n1 [Cidofovir, reference compound] |  |  | 2 |  |  |  | 1 | >300 | 0.78 ± 0.49 |  |  |  | > 250 | 22 | 0.9 |  |  |  | 
Nc1nc(O)c2ncn(COC(CO)CO)c2n1 [Ganciclovir, reference compound] |  |  | 0.02 |  |  |  | 0.01 | >350 | 5.5 ± 2.36 | 1.4 |  |  | > 100 | > 100 | 4 |  |  | >100 | 
CCC(CC)O[C@@H]1C=C(C(=O)O)C[C@H](N)[C@H]1NC(C)=O [Oseltamivir carboxylate, reference compound] |  | > 100 |  | 2.5 ± 0.7 | 6.7 ± 5.3 | >100 |  |  |  |  |  |  |  |  |  |  |  |  | 
NC(=O)c1ncn([C@@H]2O[C@H](CO)[C@@H](O)[C@H]2O)n1 [Ribavirin, reference compound] | > 250 |  |  | 2.45 ± 0.25 | 2.4 ± 1.6 | >100 |  |  |  |  | >250 | 250 |  |  |  | 112 | >250 |  | 
CC(N)C12CC3CC(CC(C3)C1)C2 (centres unmarked) [Rimantadine, reference compound] |  | > 200 |  | > 200 | > 200 | >200 |  |  |  |  |  |  |  |  |  |  |  |  | 
